Experimental data taken from ChEMBL document CHEMBL3525967, “In vitro glucuronidation of the antibacterial triclocarban and its oxidative metabolites” (Drug Metab Dispos, 2012).

How the values were obtained:
Format in all cases: ADME
[1] = biological target: T1, UDP-glucuronosyltransferase 1A1 (Homo sapiens, UniProt P22309); assay: Drug metabolism assessed as human UGT1A1-mediated glucuronidation expressed in baculovirus infected insect sf9 cells incubated for 5 mins prior to UDPGA addition measured after 5 to 30 mins by LC-UV analysis
T1 sequence (P22309 whole entry): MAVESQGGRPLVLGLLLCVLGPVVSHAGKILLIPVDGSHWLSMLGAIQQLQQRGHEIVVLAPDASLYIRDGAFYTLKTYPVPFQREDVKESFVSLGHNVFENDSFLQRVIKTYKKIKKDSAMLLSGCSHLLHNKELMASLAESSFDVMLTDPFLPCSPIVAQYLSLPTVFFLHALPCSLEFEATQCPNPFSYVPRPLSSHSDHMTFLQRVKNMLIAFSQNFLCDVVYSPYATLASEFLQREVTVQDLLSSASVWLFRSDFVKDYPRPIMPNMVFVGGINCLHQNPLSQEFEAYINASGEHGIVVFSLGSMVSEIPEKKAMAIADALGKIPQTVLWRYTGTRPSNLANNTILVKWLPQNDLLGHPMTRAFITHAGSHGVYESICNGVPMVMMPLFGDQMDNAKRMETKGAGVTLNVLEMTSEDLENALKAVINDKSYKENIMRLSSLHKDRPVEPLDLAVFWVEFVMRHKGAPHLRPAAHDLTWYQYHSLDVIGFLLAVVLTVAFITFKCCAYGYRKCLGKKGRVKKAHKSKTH
How it was run: (§1)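 Microsomes or Sf-9 Supersomes (5 µg protein in 200 µL 100 mM potassium phosphate pH 7.4) pre-treated with alamethicin on ice 15 min; substrate 10 µM final (2% DMSO), MgCl2 and saccharolactone 10 mM each; 5 min preincubation at 37 °C, then UDPGA to start. Samples taken at 5, 10, 15, 30 min (or 2, 5, 10, 15 min) into ACN with internal standard; LC-UV-ESI-MS/MS.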

[2] = biological target: T2, UDP-glucuronosyltransferase 2B15 (Homo sapiens, UniProt P54855); assay: Drug metabolism assessed as human UGT2B15-mediated glucuronidation expressed in baculovirus infected insect sf9 cells incubated for 5 mins prior to UDPGA addition measured after 5 to 30 mins by LC-UV analysis; how it was run: as §1
T2 sequence (P54855 whole entry): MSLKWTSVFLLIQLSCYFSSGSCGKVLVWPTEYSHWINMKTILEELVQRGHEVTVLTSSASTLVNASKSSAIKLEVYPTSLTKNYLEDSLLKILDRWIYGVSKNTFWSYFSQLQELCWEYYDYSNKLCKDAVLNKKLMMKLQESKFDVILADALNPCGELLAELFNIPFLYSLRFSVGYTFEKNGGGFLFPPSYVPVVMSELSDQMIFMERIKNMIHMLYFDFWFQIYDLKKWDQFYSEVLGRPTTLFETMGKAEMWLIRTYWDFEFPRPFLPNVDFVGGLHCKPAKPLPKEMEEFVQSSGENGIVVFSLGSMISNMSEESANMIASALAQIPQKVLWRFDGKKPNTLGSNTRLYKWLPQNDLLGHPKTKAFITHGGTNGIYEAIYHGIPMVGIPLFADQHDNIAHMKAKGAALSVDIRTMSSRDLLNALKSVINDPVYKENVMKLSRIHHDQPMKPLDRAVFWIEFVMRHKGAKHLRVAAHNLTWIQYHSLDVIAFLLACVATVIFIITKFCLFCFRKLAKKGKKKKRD

[3] = Drug metabolism in B6C3F1 mouse liver microsomes assessed as glucuronidation incubated for 5 mins prior to UDPGA addition measured after 5 to 30 mins by LC-UV analysis; how it was run: as §1
Liver microsome [4] = assay: Drug metabolism in Sprague-Dawley rat liver microsomes assessed as glucuronidation incubated for 5 mins prior to UDPGA addition measured after 5 to 30 mins by LC-UV analysis; how it was run: as §1
Liver microsome [5] = assay: Drug metabolism in human liver microsomes assessed as glucuronidation incubated for 5 mins prior to UDPGA addition measured after 5 to 30 mins by LC-UV analysis; how it was run: as §1
[6] = biological target: T3, UDP-glucuronosyltransferase 1A10 (Homo sapiens, UniProt Q9HAW8); assay: Drug metabolism assessed as human UGT1A10-mediated glucuronidation expressed in baculovirus infected insect sf9 cells incubated for 5 mins prior to UDPGA addition measured after 5 to 30 mins by LC-UV analysis; how it was run: as §1
T3 sequence (Q9HAW8 whole entry): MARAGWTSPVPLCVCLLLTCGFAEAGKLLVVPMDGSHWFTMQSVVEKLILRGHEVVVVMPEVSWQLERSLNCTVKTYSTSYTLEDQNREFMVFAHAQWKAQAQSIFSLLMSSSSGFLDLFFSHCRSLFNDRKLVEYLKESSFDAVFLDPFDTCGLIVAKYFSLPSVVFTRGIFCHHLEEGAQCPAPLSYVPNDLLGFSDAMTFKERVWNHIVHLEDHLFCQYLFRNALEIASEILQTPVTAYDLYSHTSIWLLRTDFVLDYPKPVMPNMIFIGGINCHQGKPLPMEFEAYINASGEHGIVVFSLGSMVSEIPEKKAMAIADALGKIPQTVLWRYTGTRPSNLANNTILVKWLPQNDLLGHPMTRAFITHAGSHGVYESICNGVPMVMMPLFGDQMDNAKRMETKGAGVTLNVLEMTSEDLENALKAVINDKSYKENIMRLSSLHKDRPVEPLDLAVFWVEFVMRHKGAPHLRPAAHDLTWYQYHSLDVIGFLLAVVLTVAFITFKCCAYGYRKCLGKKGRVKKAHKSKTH

[7] = biological target: T4, UDP-glucuronosyltransferase 2B4 (Homo sapiens, UniProt P06133); assay: Drug metabolism assessed as human UGT2B4-mediated glucuronidation expressed in baculovirus infected insect sf9 cells incubated for 5 mins prior to UDPGA addition measured after 5 to 30 mins by LC-UV analysis; how it was run: as §1
T4 sequence (P06133 whole entry): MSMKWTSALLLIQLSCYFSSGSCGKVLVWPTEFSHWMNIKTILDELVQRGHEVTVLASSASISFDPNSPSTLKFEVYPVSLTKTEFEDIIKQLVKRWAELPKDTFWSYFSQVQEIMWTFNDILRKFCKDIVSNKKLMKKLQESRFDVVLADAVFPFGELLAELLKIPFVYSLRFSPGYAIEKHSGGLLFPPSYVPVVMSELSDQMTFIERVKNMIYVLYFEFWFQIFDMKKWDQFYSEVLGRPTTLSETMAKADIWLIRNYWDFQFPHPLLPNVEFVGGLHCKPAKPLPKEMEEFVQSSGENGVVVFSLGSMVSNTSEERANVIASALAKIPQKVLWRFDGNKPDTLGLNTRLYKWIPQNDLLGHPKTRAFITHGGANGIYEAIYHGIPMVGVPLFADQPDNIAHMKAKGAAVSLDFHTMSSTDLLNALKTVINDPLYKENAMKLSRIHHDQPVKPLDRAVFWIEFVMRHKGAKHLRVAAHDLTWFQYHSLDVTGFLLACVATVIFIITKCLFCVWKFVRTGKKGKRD

[8] = Drug metabolism in human kidney microsomes assessed as glucuronidation incubated for 5 mins prior to UDPGA addition measured after 5 to 30 mins by LC-UV analysis; how it was run: as §1

| SMILES | Drug metabolism [1] [pmol/min/mg] | Drug metabolism [2] | Drug metabolism [3] [pmol/min/mg] | Drug metabolism (Liver microsome [4]) [pmol/min/mg] | Drug metabolism (Liver microsome [5]) [pmol/min/mg] | Drug metabolism [6] [pmol/min/mg] | Drug metabolism [7] | Drug metabolism [8] [pmol/min/mg] | Drug metabolism ([6]; BLD = below limit of detection) |
| --- | --- | --- | --- | --- | --- | --- | --- | --- | --- |
| O=C(Nc1ccc(Cl)c(Cl)c1)Nc1ccc(Cl)cc1O | 850 | metabolite_not_detected | 2600 | 2600 | 2700 | 210 | metabolite_not_detected | 5600 |  |
| O=C(Nc1ccc(Cl)cc1)Nc1cc(Cl)c(Cl)cc1O | 820 | metabolite_not_detected | 7900 | 5500 | 8500 | 280 | metabolite_not_detected | 7700 |  |
| O=C(Nc1ccc(Cl)c(O)c1)Nc1ccc(Cl)c(Cl)c1 | 520 | metabolite_not_detected | 14700 | 8700 | 5200 |  | metabolite_not_detected | 4200 | BLD |
